Data set [1] deals with Rattus norvegicus. Nature of the data set: Antiinflammatory activity against Freund's adjuvant-induced arthritis in Wistar rat assessed as reduction in paw height at 100 mg/kg, po. Type of data set: functional, organism-based. On the set-up: dose 100 mg/kg. An outline of the steps: (§1)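 Arthritis induced by Freund's adjuvant injected into right paw; after 3 days paw height, paw width and joint width re-measured (day 0) and rats randomised. Dosed once daily for 3 further days (days 1–3), orally at 10 ml/kg or ip at 2 ml/kg, in vehicle 10% DMSO/10% Tween 80/80% water. Measurements taken at baseline, day 0 and days 1–4, compared with vehicle group.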

Data set [2] relates to Rattus norvegicus. Put plainly: Antiinflammatory activity against Freund's adjuvant-induced arthritis in Wistar rat assessed as reduction in paw height at 100 mg/kg, ip. Type of data set: functional, organism-based. On the set-up: dose 100 mg/kg. In short, it runs like this: as §1
For data set [3], the system named is Rattus norvegicus. Put plainly: Antiinflammatory activity against Freund's adjuvant-induced arthritis in Wistar rat assessed as reduction in paw width at 100 mg/kg, po. More on the design: dose 100 mg/kg. Type of data set: functional, organism-based. In short, it runs like this: as §1
Data set [4] has as its system Rattus norvegicus. Put plainly: Antiinflammatory activity against Freund's adjuvant-induced arthritis in Wistar rat assessed as reduction in paw width at 100 mg/kg, ip. Type of data set: functional, organism-based. On the set-up: dose 100 mg/kg. In short, it runs like this: as §1
Data set [5] has as its system Rattus norvegicus. Nature of the data set: Antiinflammatory activity against Freund's adjuvant-induced arthritis in Wistar rat assessed as reduction in joint size at 100 mg/kg, po. Type of data set: functional, organism-based. On the set-up: dose 100 mg/kg. In short, it runs like this:
as §1

In data set [6] the test system is Rattus norvegicus. Put plainly: Antiinflammatory activity against Freund's adjuvant-induced arthritis in Wistar rat assessed as reduction in joint size at 100 mg/kg, ip. Type of data set: functional, organism-based. On the set-up: dose 100 mg/kg. In short, it runs like this:
as §1

Data set [7] deals with Rattus norvegicus. Put plainly: Antiinflammatory activity against carrageenan-induced Wistar rat paw oedema at 10 mg/kg, po. On the set-up: dose 10 mg/kg. Type of data set: functional, organism-based. An outline of the steps: (§2)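 Overnight-fasted rats dosed orally (10, 50, 100 mg/kg/10 ml) or with vehicle before carrageenan injection into the footpad. Equal volume of saline injected into left hindpaw. Rats killed 4 h later and hind paws cut and weighed. Oedema taken as right minus left paw weight; means ± SEM versus vehicle.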

Data set [8] has as its system Rattus norvegicus. Put plainly: Antiinflammatory activity against carrageenan-induced Wistar rat paw oedema at 50 mg/kg, po. Type of data set: functional, organism-based. On the set-up: dose 50 mg/kg. In short, it runs like this:
as §2
(The carrageenan paw model is a standard test of acute inflammation.)

Data set [9] deals with Rattus norvegicus. Nature of the data set: Antiinflammatory activity against carrageenan-induced Wistar rat paw oedema at 100 mg/kg, po. Type of data set: functional, organism-based. On the set-up: dose 100 mg/kg. An outline of the steps: as §2
Data set [10] deals with Rattus norvegicus. Put plainly: Toxicity in arthritic Wistar rat assessed as gastric ulcerogenic response at 100 mg/kg, po. Type of data set: organism-based, Stomach. More on the design: dose 100 mg/kg, route oral. To be noted: in vivo. An outline of the steps:
(§3)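 Arthritis induced as for adjuvant model. Two days later rats fasted overnight, then dosed orally (10 ml/kg) or with vehicle; indomethacin 10 mg/kg po as positive control. Rats killed 4 h later, stomachs opened along greater curvature. Ulcer index taken as summed lesion length (mm) in gastric mucosa.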

The subject of data set [11] is Rattus norvegicus. Put plainly: Toxicity in arthritic Wistar rat assessed as gastric ulcerogenic response at 10 mg/kg, po. Type of data set: organism-based, Stomach. More on the design: dose 10 mg/kg, route oral. To be noted: in vivo. An outline of the steps: as §3
For data set [12], the system named is Rattus norvegicus. Put plainly: Antinociceptive activity in Wistar rat assessed as increase in latency time at 50 mg/kg, ip. Type of data set: functional, organism-based. More on the design: dose 50 mg/kg. An outline of the steps: (§4)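 Freund's adjuvant-arthritic rats given ip dosing (10 ml/kg) or vehicle once daily for 4 days. Hot-plate test the day after the last injection at 55 ± 0.5 °C, set for 15–18 s control latency. Latency to hind-paw licking or jump recorded, 60 s cut-off. Each rat tested twice, 30 min apart. Normal rats included as controls.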

The subject of data set [13] is Rattus norvegicus. Nature of the data set: Antinociceptive activity in Wistar rat assessed as increase in latency time at 100 mg/kg, ip. More on the design: dose 100 mg/kg. Type of data set: functional, organism-based. An outline of the steps: as §4
Data set [14] concerns Rattus norvegicus. Nature of the data set: Antiinflammatory activity against Freund's adjuvant-induced arthritis in Wistar rat assessed as reduction in paw height at 10 mg/kg, po. Type of data set: functional, organism-based. More on the design: dose 10 mg/kg. In short, it runs like this: as §1
Data set [15] concerns Rattus norvegicus. Nature of the data set: Antiinflammatory activity against Freund's adjuvant-induced arthritis in Wistar rat assessed as reduction in paw height at 50 mg/kg, po. Type of data set: functional, organism-based. On the set-up: dose 50 mg/kg. In short, it runs like this: as §1
The subject of data set [16] is Rattus norvegicus. Nature of the data set: Antiinflammatory activity against Freund's adjuvant-induced arthritis in Wistar rat assessed as reduction in paw width at 10 mg/kg, po. Type of data set: functional, organism-based. On the set-up: dose 10 mg/kg. An outline of the steps: as §1
Data set [17] has as its system Rattus norvegicus. Put plainly: Antiinflammatory activity against Freund's adjuvant-induced arthritis in Wistar rat assessed as reduction in paw width at 50 mg/kg, po. Type of data set: functional, organism-based. More on the design: dose 50 mg/kg. In short, it runs like this:
as §1

Data set [18] has as its system Rattus norvegicus. Nature of the data set: Antiinflammatory activity against Freund's adjuvant-induced arthritis in Wistar rat assessed as reduction in joint width at 10 mg/kg, po. Type of data set: functional, organism-based. More on the design: dose 10 mg/kg. In short, it runs like this:
as §1

Data set [19] deals with Rattus norvegicus. Nature of the data set: Antiinflammatory activity against Freund's adjuvant-induced arthritis in Wistar rat assessed as reduction in joint width at 50 mg/kg, po. On the set-up: dose 50 mg/kg. Type of data set: functional, organism-based. An outline of the steps:
as §1

For data set [20], the system named is Rattus norvegicus. Put plainly: Antiinflammatory activity in Wistar rat assessed as reduction of carrageenan-induced paw oedema. Type of data set: functional, organism-based. In short, it runs like this: as §2

Calls of active or inactive are those of the source.

Consider `FC(F)(F)c1ccnc(-n2nc3c(c2-c2ccccc2)CCCC3)n1`, for which the result with Rattus norvegicus [1], in the data set with Rattus norvegicus [2] and in the data set with Rattus norvegicus [4] was Active. Besides, the result in the data set with Rattus norvegicus [3], in the data set on Rattus norvegicus [5], in the data set on Rattus norvegicus [6], in the data set with Rattus norvegicus [7], with Rattus norvegicus [8] and with Rattus norvegicus [9] was inactive. Also, the Activity entry with Rattus norvegicus [10] is recorded as “Non-toxic”.

On to `COc1ccc2c(c1)c(CC(=O)O)c(C)n2C(=O)c1ccc(Cl)cc1` [INDOMETHACIN], for which the Activity entry in the data set with Rattus norvegicus [11] is reported as “Toxic”.

With `FC(F)(F)c1ccc(-n2nc3c(c2-c2ccccc2)CCCC3)cc1`, the outcome in the data set with Rattus norvegicus [1], in the data set on Rattus norvegicus [3], in the data set on Rattus norvegicus [5], in the data set with Rattus norvegicus [14], in the data set on Rattus norvegicus [15] and with Rattus norvegicus [16] was inactive. For the same molecule, the outcome in the data set on Rattus norvegicus [17], with Rattus norvegicus [18] and with Rattus norvegicus [19] was inactive. For the same molecule, the outcome with Rattus norvegicus [2], in the data set with Rattus norvegicus [4], in the data set on Rattus norvegicus [6], in the data set with Rattus norvegicus [12] and in the data set with Rattus norvegicus [13] was Active. Also, the Activity result in the data set with Rattus norvegicus [10] was “Non-toxic”; in the data set with Rattus norvegicus [20] it was “Dose-dependent effect”.

For the origin of these results see ChEMBL document CHEMBL1147923, “Synthesis, docking studies and anti-inflammatory activity of 4,5,6,7-tetrahydro-2H-indazole derivatives” (Bioorg Med Chem, 2007).
